{
  "source": "paper PMC7590959",
  "about": "(Journal of medicinal chemistry, 2020)",
  "key": {"Caco-2": {"test_system": "Caco-2", "assay": "Caco-2 permeability", "format": "in vitro ADME"}, "[1]": {"test_system": "seven other tested ion channels", "assay": "Other ion channels", "format": "binding", "details": "30 μM"}, "hERG": {"target": "hERG (Homo sapiens, UniProt Q12809)", "sequence (Q12809 whole entry)": "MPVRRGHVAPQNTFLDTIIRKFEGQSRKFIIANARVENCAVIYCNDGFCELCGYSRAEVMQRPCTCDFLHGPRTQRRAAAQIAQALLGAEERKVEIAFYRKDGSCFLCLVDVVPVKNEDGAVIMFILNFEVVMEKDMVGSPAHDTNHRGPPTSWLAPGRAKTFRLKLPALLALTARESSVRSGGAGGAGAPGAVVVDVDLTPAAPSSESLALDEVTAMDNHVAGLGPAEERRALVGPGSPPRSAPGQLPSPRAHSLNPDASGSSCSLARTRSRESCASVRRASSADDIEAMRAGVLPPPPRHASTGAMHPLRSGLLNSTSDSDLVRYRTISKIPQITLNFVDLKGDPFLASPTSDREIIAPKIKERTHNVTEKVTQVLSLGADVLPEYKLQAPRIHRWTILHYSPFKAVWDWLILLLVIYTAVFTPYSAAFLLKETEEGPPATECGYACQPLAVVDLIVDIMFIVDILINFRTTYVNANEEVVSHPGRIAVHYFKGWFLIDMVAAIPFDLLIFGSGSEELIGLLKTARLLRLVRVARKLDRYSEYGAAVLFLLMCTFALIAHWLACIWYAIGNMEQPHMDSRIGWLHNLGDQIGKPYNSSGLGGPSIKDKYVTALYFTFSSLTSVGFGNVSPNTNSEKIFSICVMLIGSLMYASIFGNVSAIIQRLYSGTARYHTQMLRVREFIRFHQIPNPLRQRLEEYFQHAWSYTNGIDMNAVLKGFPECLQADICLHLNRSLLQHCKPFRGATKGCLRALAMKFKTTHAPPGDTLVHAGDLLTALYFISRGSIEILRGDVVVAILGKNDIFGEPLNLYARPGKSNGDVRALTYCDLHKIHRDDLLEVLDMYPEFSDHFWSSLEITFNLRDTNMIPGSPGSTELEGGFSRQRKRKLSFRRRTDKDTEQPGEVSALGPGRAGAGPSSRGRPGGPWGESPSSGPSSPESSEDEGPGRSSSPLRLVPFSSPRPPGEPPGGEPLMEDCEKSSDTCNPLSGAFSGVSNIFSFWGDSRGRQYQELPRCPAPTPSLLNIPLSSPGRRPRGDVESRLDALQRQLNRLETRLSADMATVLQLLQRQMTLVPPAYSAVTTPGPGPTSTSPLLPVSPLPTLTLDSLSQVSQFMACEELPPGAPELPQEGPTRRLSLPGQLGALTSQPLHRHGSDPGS", "assay": "hERG binding", "details": "30 μM"}, "[2]": {"test_system": "primary human hepatocytes", "assay": "Toxicity against primary human hepatocytes", "format": "cell-based", "details": "maximum concentration 100 μM, 72 h incubation"}, "PDC-3": {"target": "PDC-3 (Pseudomonas aeruginosa, UniProt P24735, T105A)", "assay": "β-Lactamase hydrolysis, PDC-3", "format": "biochemical, P. aeruginosa"}, "PER-2": {"test_system": "PER-2", "assay": "β-Lactamase hydrolysis, PER-2", "format": "biochemical", "details": "PER-2, 200 nM enzyme, 100 μM 1"}, "OXA-23": {"target": "OXA-23 (Acinetobacter baumannii, UniProt Q9L4P2)", "assay": "β-Lactamase hydrolysis, OXA-23", "format": "biochemical", "details": "OXA-23, 200 nM enzyme, 100 μM 1"}, "eight CYP enzymes": {"test_system": "eight CYP enzymes", "assay": "CYP inhibition", "format": "in vitro ADME", "details": "30 μM"}, "OXA-24": {"target": "OXA-24 (Acinetobacter baumannii, UniProt Q8RLA6)", "assay": "β-Lactamase hydrolysis, OXA-24", "format": "biochemical", "details": "OXA-24, 200 nM enzyme, 100 μM 1"}, "KPC-2": {"target": "KPC-2 (Klebsiella pneumoniae, UniProt Q9F663)", "assay": "β-Lactamase hydrolysis, KPC-2", "format": "biochemical", "details": "KPC-2, 200 nM enzyme, 100 μM 1"}, "[3]": {"assay": "Plasma PK after IV administration in mice", "format": "in vivo", "details": "CD-1, mouse, 50 mg/kg", "outline": "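CD-1 mice in groups of 24 received 50 mg/kg IV with parallel sampling. Blood was taken by cardiac puncture under isoflurane into lithium heparin or K2EDTA tubes and kept on ice. Tubes were spun at 2500 × g for 15 min at 4 °C within 1 h, and plasma was stored at −70 °C. Samples were acetonitrile-precipitated and run by HPLC-MS/MS against a spiked-plasma calibration curve with internal standard. Parameters were derived by noncompartmental analysis.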"}, "Gram-negative isolates": {"test_system": "Gram-negative isolates", "assay": "Abbreviated MIC panel of Gram-negative isolates", "format": "cell-based", "outline": "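Broth microdilution MIC using iron-depleted cation-adjusted Mueller–Hinton broth, except where noted otherwise. The inoculum was lowered to 6 × 10^4 CFU/mL.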"}, "[4]": {"test_system": "K. pneumoniae (100 clinical isolates)", "details": "comparator MICs from the original studies; cited from earlier work"}, "[5]": {"test_system": "P. aeruginosa (197 clinical isolates)", "details": "comparator MICs from the original studies; cited from earlier work"}, "[6]": {"details": "IV bags, in 24 h after reconstitution; known, ref not given; cited from earlier work"}},
  "data": [
    {"smiles": "CC(C)(O/N=C(\\C(=O)N[C@H]1CN2CC(C(=O)NCCN3C(=O)c4cc(O)c(O)cc4C3=O)=C(C(=O)O)N2C1=O)c1csc(N)n1)C(=O)O", "note": "[Compound 1, (S,Z)-6-(2-(2-Aminothiazol-4-yl)-2-(((2-carboxypropan-2-yl)oxy)imino)acetamido)-2-((2-(5,6-dihydroxy-1,3-dioxoisoindolin-2-yl)ethyl)carbamoyl)-5-oxo-6,7-dihydro-1H,5H-pyrazolo[1,2-a]pyrazole-3-carboxylic Acid]", "values": [
      {"measurement": "Caco-2 permeability", "setting": "Caco-2", "value": "poor"},
      {"measurement": "ion channel binding", "setting": "[1]", "value": "does not bind"},
      {"measurement": "hERG binding", "setting": "hERG", "value": "does not bind"},
      {"measurement": "toxicity", "setting": "[2]", "value": "not found"},
      {"measurement": "hydrolysis by β-lactamase", "setting": "PDC-3", "value": "hydrolysis was not detected"},
      {"measurement": "hydrolysis by β-lactamase", "setting": "PER-2", "value": "hydrolysis was not detected"},
      {"measurement": "hydrolysis by β-lactamase", "setting": "OXA-23", "value": "hydrolysis was not detected"},
      {"measurement": "CYP inhibition", "setting": "eight CYP enzymes", "value": "does not inhibit"},
      {"measurement": "hydrolysis by β-lactamase", "setting": "OXA-24", "value": "hydrolysis was not detected"},
      {"measurement": "hydrolysis by β-lactamase", "setting": "KPC-2", "value": "hydrolysis was not detected"},
      {"measurement": "clearance at 2 h", "setting": "[3]", "value": 0.84, "unit": "L/h/kg"},
      {"measurement": "concentration at 2 h", "setting": "[3]", "value": "> 1", "unit": "µg/mL"}
    ]},
    {"smiles": "CC(C)(O/N=C(\\C(=O)N[C@H]1CN2CC(C(=O)NCCc3ccccc3)=C(C(=O)O)N2C1=O)c1csc(N)n1)C(=O)O", "note": "[Compound 2, (S,Z)-6-(2-(2-Aminothiazol-4-yl)-2-(((2-carboxypropan-2-yl)oxy)imino)acetamido)-5-oxo-2-(phenethylcarbamoyl)-6,7-dihydro-1H,5H-pyrazolo[1,2-a]pyrazole-3-carboxylic Acid]", "values": [
      {"measurement": "MIC", "setting": "Gram-negative isolates", "value": "> 64", "unit": "mg/L"}
    ]},
    {"smiles": "CC(C)(O/N=C(\\C(=O)N[C@@H]1C(=O)N2C(C(=O)[O-])=C(C[n+]3ccccc3)CS[C@H]12)c1csc(N)n1)C(=O)O", "note": "[ceftazidime (4), ceftazidime]", "values": [
      {"measurement": "MIC50", "setting": "[4]", "value": ">64", "unit": "mg/L"},
      {"measurement": "MIC90", "setting": "[4]", "value": ">64", "unit": "mg/L"},
      {"measurement": "MIC90", "setting": "[5]", "value": ">16", "unit": "mg/L"}
    ]},
    {"smiles": "C[C@@H](O)[C@H]1C(=O)N2C(C(=O)O)=C(S[C@@H]3CN[C@H](C(=O)N(C)C)C3)[C@H](C)[C@H]12", "note": "[meropenem (6), meropenem]", "values": [
      {"measurement": "degradation after reconstitution", "setting": "[6]", "value": "> 30", "unit": "%"},
      {"measurement": "MIC90", "setting": "[4]", "value": ">64", "unit": "mg/L"},
      {"measurement": "MIC90", "setting": "[5]", "value": ">8", "unit": "mg/L"}
    ]}
  ]
}
